The record followed here is ChEMBL document CHEMBL4033794, “Discovery of Trifluoromethyl Glycol Carbamates as Potent and Selective Covalent Monoacylglycerol Lipase (MAGL) Inhibitors for Treatment of Neuroinflammation” (J Med Chem, 2018).

Values after ≈ are worked out from the molar mass of the structure shown. Active and inactive are the calls of the source. A value given as a limit tells only on which side of the number the result lay.

A short description of data set [1]: Ratio of AUClast in C57BL6J mouse brain to plasma at 1 mg/kg, sc measured up to 24 hrs post dose by HPLC-MS/MS analysis. To be noted: brain and plasma.
Data set [2] in a line: Kinetic solubility of the compound at pH 7.4. Type of data set: physicochemical. As to conditions: buffer, read-out: Kinetic_solubility.
In data set [3] the target is T1, CES1 (liver carboxylesterase 1) (Homo sapiens, UniProt P23141).
T1 sequence (P23141 whole entry): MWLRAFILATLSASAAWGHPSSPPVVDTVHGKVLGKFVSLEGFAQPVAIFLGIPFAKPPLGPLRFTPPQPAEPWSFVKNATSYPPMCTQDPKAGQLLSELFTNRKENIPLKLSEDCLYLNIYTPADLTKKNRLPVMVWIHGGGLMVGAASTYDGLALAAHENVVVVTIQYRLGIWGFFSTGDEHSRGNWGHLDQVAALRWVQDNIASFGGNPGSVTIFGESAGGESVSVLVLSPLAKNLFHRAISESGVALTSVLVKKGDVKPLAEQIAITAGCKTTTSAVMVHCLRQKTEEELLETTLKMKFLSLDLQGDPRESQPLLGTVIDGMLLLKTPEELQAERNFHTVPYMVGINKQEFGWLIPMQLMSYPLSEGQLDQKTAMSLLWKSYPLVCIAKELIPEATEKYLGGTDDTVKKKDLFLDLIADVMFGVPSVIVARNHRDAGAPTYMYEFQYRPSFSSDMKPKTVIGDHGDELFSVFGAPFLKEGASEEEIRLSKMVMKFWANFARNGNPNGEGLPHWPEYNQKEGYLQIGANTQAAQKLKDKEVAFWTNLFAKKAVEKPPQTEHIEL
The data set is described as follows: Inhibition of human CES1 at 10 uM. In a few lines:
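Panel of 42 human serine hydrolases, each exposed to inhibitor at 10 µM; activity expressed as percent inhibition.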

The nature of data set [4]: Apprent permeability in RRCK cells. It counts as ADME, cell-based, Canis lupus familiaris, MDCKII-LE. To be noted: dog, MDCK.
A short description of data set [5]: Plasma clearance in non-human primate at 1 mg/kg, iv administered via cephalic vein measured up to 24 hrs post dose by HPLC-MS/MS analysis. It counts as ADME, organism-based, Macaca mulatta. As to conditions: rhesus monkey. The procedure, abridged:
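Fasted male non-human primates (n = 2), fed ~1 h post-dose; 1 mg/kg IV bolus via saphenous or cephalic vein in 3% DMA/10% Solutol HS15/10% Miglyol/77% of 20% SBECD, 0.5 mL/kg. Femoral blood pre-dose and 0.083–24 h; plasma HPLC-MS/MS; non-compartmental analysis.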

A short description of data set [6]: Volume of distribution in Wistar Hannover rat at 1 mg/kg, iv administered as bolus dose via jugular vein cannula measured up to 24 hrs post dose by HPLC-MS/MS analysis. As to conditions: in vivo. Type of data set: ADME, organism-based. The procedure, abridged:
(§1)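 Rats (n = 2) given 1 mg/kg IV bolus via jugular vein cannula, solution in 3% DMA/10% Solutol HS15/10% Miglyol/77% of 20% SBECD in water, 1 mL/kg. Carotid cannula blood pre-dose and 0.083–24 h; plasma by HPLC-MS/MS; non-compartmental analysis.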

A short description of data set [7]: Half life in Wistar Hannover rat at 1 mg/kg, iv administered as bolus dose via jugular vein cannula measured up to 24 hrs post dose by HPLC-MS/MS analysis. It counts as ADME, organism-based. As to conditions: in vivo. In a few lines: as §1
The nature of data set [8]: Half life in Beagle dog at 1 mg/kg, iv administered via cephalic vein measured up to 24 hrs post dose by HPLC-MS/MS analysis. It counts as ADME, organism-based, Canis lupus familiaris. As to conditions: in vivo.
Data set [9] can be described thus: Unbound fraction in C57BL6J mouse brain at 1 mg/kg, sc measured up to 24 hrs post dose by HPLC-MS/MS analysis. Type of data set: ADME, organism-based.
The target in data set [10] is CYP3A4 (Homo sapiens, UniProt P08684). Briefly: Inhibition of CYP3A4 (unknown origin) at 3 uM. It counts as ADME. The procedure, abridged:
(§2)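 Competitive inhibition screen of CYP3A4, 2D6, 2C9, 2C8 and 1A2 using isoform-relevant probe substrates, compound at 3 μM.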

Data set [11] concerns the target CYP2D6 (Homo sapiens, UniProt P10635). Briefly: Inhibition of CYP2D6 (unknown origin) at 3 uM. It counts as ADME. In a few lines:
as §2

Data set [12] addresses T2, CYP2C8 (Homo sapiens, UniProt P10632).
T2 sequence (P10632 whole entry): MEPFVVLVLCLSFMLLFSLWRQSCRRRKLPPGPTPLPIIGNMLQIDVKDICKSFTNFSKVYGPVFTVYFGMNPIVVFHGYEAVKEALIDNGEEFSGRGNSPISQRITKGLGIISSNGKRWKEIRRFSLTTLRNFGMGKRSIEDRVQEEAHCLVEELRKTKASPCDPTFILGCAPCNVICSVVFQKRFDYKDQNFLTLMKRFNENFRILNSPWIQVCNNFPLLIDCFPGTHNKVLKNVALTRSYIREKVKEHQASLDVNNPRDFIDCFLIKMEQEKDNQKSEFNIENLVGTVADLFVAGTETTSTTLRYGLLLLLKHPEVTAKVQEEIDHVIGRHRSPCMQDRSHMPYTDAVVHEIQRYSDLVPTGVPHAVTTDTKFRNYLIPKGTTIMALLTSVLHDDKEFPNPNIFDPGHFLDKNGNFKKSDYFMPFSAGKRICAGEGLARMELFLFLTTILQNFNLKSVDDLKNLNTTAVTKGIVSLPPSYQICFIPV
Briefly: Inhibition of CYP2C8 (unknown origin) at 3 uM. Type of data set: ADME. The procedure, abridged:
as §2

Data set [13] addresses T3, CYP1A2 (Homo sapiens, UniProt P05177).
T3 sequence (P05177 whole entry): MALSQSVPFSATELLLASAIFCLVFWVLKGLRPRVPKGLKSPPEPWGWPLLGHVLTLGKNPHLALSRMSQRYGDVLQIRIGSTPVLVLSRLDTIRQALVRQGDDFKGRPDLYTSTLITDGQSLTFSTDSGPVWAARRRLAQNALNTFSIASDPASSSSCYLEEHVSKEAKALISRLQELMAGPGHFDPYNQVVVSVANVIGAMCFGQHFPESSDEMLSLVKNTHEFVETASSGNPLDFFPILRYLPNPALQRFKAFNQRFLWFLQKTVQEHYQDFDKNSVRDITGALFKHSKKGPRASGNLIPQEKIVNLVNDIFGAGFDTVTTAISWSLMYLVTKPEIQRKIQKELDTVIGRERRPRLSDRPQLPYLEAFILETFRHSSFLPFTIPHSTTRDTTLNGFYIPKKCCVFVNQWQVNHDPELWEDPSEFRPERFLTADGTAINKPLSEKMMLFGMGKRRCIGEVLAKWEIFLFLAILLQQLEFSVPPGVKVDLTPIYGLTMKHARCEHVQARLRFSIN
Briefly: Inhibition of CYP1A2 (unknown origin) at 3 uM. It counts as ADME. In a few lines: as §2

In data set [14] the test system is Mus musculus. The data set is described as follows: Anti-inflammatory activity in C57BL6J mouse assessed as reduction in LPS-induced PGE2 levels in brain at 1 mg/kg, sc administered 30 mins after LPS challenge measured at 4 hrs post LPS challenge by LC-MS/MS analysis. It counts as functional, organism-based. In a few lines: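 Mice given LPS 20 mg/kg IP or saline, then 1 mg/kg SC compound or vehicle 30 min later; brains collected 4 h post-LPS, homogenized in pH 2.0 PMSF/NH4OAc buffer, spiked with d4-PGE2 internal standard, acetonitrile-extracted, and PGE2 quantified by LC-MS/MS.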

In data set [15] the test system is Mus musculus. Briefly: Anti-inflammatory activity in C57BL6J mouse assessed as reduction in LPS-induced IL-1beta levels in brain at 1 mg/kg, sc administered 30 mins after LPS challenge measured at 4 hrs post LPS challenge. It counts as functional, organism-based.
Data set [16] is described as follows: Drug metabolism in human hepatocytes assessed as glucuronide conjugate formation. Type of data set: ADME, cell-based, Hepatocyte.

Chain of CYP3A4 (P08684 whole entry, canonical isoform): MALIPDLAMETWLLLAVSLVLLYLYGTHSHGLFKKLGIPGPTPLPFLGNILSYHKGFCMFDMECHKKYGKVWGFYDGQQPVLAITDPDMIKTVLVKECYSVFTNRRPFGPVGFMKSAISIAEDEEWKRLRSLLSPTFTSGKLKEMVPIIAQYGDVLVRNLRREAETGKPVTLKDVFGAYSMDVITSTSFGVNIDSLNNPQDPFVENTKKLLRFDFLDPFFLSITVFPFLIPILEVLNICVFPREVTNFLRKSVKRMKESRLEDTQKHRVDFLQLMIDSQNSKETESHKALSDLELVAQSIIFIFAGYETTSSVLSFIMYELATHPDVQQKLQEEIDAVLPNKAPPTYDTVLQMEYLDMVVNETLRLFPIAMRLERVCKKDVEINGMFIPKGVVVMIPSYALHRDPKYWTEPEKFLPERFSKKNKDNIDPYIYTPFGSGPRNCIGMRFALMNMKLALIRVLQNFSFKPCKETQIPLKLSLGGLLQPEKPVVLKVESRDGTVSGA
Chain of CYP2D6 (P10635 whole entry): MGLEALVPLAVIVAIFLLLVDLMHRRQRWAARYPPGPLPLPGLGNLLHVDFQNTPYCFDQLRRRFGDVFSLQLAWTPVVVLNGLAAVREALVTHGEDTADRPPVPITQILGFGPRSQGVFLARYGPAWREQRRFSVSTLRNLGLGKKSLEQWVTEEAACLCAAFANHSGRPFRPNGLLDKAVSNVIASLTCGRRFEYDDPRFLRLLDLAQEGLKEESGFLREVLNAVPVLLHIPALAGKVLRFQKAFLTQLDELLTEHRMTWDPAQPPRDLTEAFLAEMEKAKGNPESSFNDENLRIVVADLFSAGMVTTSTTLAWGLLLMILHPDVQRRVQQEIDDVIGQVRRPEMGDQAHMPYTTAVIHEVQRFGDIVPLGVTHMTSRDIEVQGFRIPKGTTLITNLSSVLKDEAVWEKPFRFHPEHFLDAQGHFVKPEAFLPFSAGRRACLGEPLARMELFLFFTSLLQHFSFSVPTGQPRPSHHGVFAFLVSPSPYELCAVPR

One may read the Kp as the ratio of the level in a tissue or fluid to that in plasma or blood. As usually defined, the inhibition is how much of the control response was suppressed. Usually Papp stands for the rate of passage across a membrane or cell layer, normalised by area and donor concentration. What is called clearance is the rate of elimination divided by the concentration. For orientation: Vd means the apparent volume that relates the amount in the body to the concentration in plasma or blood. A word on the half-life: it is the time needed for the level to fall by half in the phase considered. As usually defined, the fraction unbound is free concentration divided by total concentration. Regarding `O=C(O[C@H](CO)C(F)(F)F)N1C[C@@H]2[C@H](C1)[C@H]2c1ccn(-c2ccc(F)cc2)n1`, the Kp at 24 h in data set [1] turned out to be 2.4. Also, the solubility kinetic in data set [2] turned out to be 115 µM (≈ 45.9 µg/mL). This compound returned an inhibition at 10 µM in data set [3] of 80%. In data set [4], the apparent permeability (Papp) was found to be 21 ×10⁻⁶ cm/s. For the same compound, in data set [5], the clearance is 16 mL/min/kg. Also, the volume of distribution (Vd) in data set [6] is 3.1 L/kg. Besides, the values for the half-life in data set [7] and in data set [8] were 1.3 h and 1.7 h, respectively. The compound further had a free fraction (fraction unbound) at 24 h in data set [9] of 0.00775. The inhibition at 3 µM in [10], in data set [11], in data set [12] and in [13] was less than 10% throughout. Besides, the outcome in [14] and in [15] was Active. The Drug metabolism entry in data set [16] was “Metabolite_Detected”.
